Data as given in ChEMBL document CHEMBL2203005 (Bioorg Med Chem, 2012).

How the values were obtained:
[1] = target: T1, Nitric oxide synthase, inducible (Mus musculus, UniProt P29477); assay: Inhibition of LPS-induced iNOS activity in mouse RAW 264.7 cells assessed as inhibition of NO production pretreated with compound for 30 mins before LPS challenge after 24 hrs by Griess reagent method; type: cell-based
T1 sequence (P29477 whole entry): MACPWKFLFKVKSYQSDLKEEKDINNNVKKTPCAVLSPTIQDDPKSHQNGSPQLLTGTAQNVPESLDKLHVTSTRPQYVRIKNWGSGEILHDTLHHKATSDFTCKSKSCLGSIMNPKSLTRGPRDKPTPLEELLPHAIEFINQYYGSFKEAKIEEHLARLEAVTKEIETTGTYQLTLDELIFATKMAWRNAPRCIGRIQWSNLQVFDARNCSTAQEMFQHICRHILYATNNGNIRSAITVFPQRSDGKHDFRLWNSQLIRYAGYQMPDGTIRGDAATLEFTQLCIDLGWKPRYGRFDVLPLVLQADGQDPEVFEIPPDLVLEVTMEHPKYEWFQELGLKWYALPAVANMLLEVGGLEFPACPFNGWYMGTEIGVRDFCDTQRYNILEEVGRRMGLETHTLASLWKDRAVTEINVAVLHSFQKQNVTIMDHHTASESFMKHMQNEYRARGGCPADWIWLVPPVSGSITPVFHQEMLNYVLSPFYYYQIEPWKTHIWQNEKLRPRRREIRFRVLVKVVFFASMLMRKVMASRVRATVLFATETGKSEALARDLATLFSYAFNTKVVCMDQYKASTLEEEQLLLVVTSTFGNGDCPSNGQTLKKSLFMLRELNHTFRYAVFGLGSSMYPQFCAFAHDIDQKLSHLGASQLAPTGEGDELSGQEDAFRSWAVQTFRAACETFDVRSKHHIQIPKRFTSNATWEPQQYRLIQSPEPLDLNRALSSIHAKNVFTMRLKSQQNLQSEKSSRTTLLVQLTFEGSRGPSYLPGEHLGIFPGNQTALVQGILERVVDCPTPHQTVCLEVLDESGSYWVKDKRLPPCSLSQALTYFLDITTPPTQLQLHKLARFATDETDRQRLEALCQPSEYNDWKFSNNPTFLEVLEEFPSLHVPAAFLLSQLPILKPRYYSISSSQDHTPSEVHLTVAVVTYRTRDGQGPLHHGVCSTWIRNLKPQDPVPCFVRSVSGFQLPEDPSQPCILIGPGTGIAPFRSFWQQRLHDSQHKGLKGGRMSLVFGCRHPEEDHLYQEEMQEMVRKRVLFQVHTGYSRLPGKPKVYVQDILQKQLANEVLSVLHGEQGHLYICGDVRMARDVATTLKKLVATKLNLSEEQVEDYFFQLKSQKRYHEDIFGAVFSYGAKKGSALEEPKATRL

Aromatase [2] = target: T2, Aromatase (Homo sapiens, UniProt P11511); conditions: 0.5 h, read-out: INH
T2 sequence (P11511 whole entry): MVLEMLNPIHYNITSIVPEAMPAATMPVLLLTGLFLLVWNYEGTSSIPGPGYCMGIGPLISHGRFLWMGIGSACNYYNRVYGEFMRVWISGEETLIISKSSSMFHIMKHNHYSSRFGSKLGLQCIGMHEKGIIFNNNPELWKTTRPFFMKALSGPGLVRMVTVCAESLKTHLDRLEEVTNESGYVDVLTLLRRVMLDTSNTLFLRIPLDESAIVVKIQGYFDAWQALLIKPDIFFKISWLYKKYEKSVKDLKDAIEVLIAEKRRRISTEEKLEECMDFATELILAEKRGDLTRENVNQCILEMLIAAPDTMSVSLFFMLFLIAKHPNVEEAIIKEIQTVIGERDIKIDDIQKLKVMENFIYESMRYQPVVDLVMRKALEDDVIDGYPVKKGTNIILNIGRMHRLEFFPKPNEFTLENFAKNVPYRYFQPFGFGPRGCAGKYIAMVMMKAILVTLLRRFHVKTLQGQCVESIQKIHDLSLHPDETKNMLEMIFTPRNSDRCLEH

[3] = Inhibition of TNFalpha-induced NF-kappaB activity expressed in HEK293 cells by luciferase reporter gene assay; type: cell-based; conditions: Homo sapiens
[4] = target: T3, Nitric oxide synthase, inducible (Mus musculus) (UniProt P29477); assay: Inhibition of LPS-induced iNOS activity in mouse RAW 264.7 cells assessed as inhibition of NO production at 50 uM pretreated with compound for 30 mins before LPS challenge after 24 hrs by Griess reagent method; type: cell-based
T3 sequence (whole entry): T1 sequence (P29477 whole entry)

HEK293 = assay: Inhibition of TNFalpha-induced NF-kappaB activity expressed in HEK293 cells at 50 uM by luciferase reporter gene assay; type: cell-based; conditions: Homo sapiens
Aromatase [5] = target: T2, Aromatase
[6] = target: NAD(P)H dehydrogenase [quinone] 1 (Mus musculus) (UniProt Q64669); assay: Induction of quinone reductase-1 activity in mouse BPrc1 cells after 48 hrs by MTT assay; type: cell-based
NAD(P)H dehydrogenase [quinone] 1 (Mus musculus), sequence (Q64669 whole entry): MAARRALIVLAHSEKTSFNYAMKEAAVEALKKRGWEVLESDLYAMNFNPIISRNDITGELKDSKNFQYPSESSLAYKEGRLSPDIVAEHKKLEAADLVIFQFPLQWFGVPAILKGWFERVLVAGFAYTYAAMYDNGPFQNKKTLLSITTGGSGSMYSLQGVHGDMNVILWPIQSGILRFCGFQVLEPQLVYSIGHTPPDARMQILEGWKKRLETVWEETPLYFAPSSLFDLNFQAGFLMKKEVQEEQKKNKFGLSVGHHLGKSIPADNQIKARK

[7] = target: NAD(P)H dehydrogenase [quinone] 1 (Mus musculus) (UniProt Q64669); assay: Induction of quinone reductase-1 activity in mouse Hepa-1c1c7 cells after 48 hrs by MTT assay; type: cell-based
In short: (§1)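 Hepa 1c1c7 murine hepatoma cells exposed to compound (max 50 μM) for 48 h in 96-well format, then permeabilized with digitonin. QR1 activity read as NADPH-dependent menadiol-mediated MTT reduction to formazan, absorbance 595 nm; crystal violet total-protein assay in parallel. CD = concentration doubling activity, determined only where induction ratio > 2. Three independent experiments in duplicate; 4′-bromoflavone positive control.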

[8] = target: NAD(P)H dehydrogenase [quinone] 1 (Mus musculus) (UniProt Q64669); assay: Induction of quinone reductase-1 activity in mouse Hepa-1c1c7 cells assessed as induction ratio after 48 hrs by MTT assay relative to control; type: cell-based; in short: as §1
[9] = target: NAD(P)H dehydrogenase [quinone] 1 (Mus musculus) (UniProt Q64669); assay: Induction of quinone reductase-1 activity in mouse TAOc1BPrc1 cells after 48 hrs by MTT assay; type: cell-based

SMILES	CD [6]	CD [7]	further results
Fc1ccccc1-c1nsc(-c2ccccc2F)n1	–	–	IC50 [1]: > 50 µM; inhibition at 50 µM (Aromatase [2]): 53.2%; IC50 [3]: > 50 µM; inhibition [4]: 12.9%; inhibition (HEK293): 40.7%; IC50 (Aromatase [5]): > 50 µM
Fc1ccccc1-c1nsc(-c2ccccc2)n1	> 50 µM	–	–
Cc1c(Cl)cccc1-c1nsc(-c2cccc(Cl)c2C)n1	–	> 50 µM	–
COc1cccc(-c2csc(-c3ccccc3)n2)c1	–	–	IC50 [1]: 45.3 µM; inhibition at 50 µM (Aromatase [2]): 27.1%; IC50 [3]: 31.6 µM; inhibition [4]: 62%; inhibition (HEK293): 64%; IC50 (Aromatase [5]): > 50 µM
CCCCc1ccc(-c2nc(-c3ccccc3)cs2)cc1	> 50 µM	> 50 µM	–
COc1cccc(-c2csc(-c3cccc(OC)c3)n2)c1	–	–	IC50 [1]: > 50 µM; IC50 [3]: 20.3 µM; IC50 (Aromatase [5]): > 50 µM
c1ccc(-c2nsc(-c3ccccc3)n2)cc1	> 50 µM	–	IC50 [1]: > 50 µM; inhibition at 50 µM (Aromatase [2]): 60.2%; IC50 [3]: 47.7 µM
Cc1ccc(Br)cc1-c1nsc(-c2ccc(Br)cc2C)n1	–	> 50 µM	Ratio [8]: 2.3
Cc1ccc(Cl)cc1-c1nsc(-c2ccc(Cl)cc2C)n1	–	0.44 µM	Ratio [8]: 4.9
Fc1ccccc1-c1nc(-c2ccccc2)ns1	–	–	CD [9]: 0.1 µM
COc1cccc(-c2nc(-c3ccccc3)cs2)c1	> 50 µM	–	IC50 [1]: > 50 µM; inhibition at 50 µM (Aromatase [2]): 35.5%; IC50 [3]: 2.7 µM; IC50 (Aromatase [5]): > 50 µM

Continued, in another order:

CD [6]	CD [7]	SMILES	further results
> 50 µM	–	COc1cccc(-c2noc(-c3cccc(OC)c3)n2)c1	–
> 50 µM	> 50 µM	COc1cccc(-c2csc(-c3cccc(OC)c3F)n2)c1	–
> 50 µM	–	COc1cccc(-c2nsc(-c3cccc(OC)c3)n2)c1	–
> 50 µM	–	Brc1cccc(-c2nc(-c3ccccc3)cs2)c1	–
> 50 µM	–	Cc1c(Cl)cccc1-c1nc(-c2ccccc2)cs1	–
> 50 µM	–	COc1cccc(-c2csc(-c3ccc(C)cc3Br)n2)c1	–
> 50 µM	> 50 µM	CCCCc1ccc(-c2nc(-c3cccc(OC)c3)cs2)cc1	–
> 50 µM	> 50 µM	COc1cccc(-c2csc(-c3cccc(Br)c3)n2)c1	–
> 50 µM	–	Cc1ccc(-c2nc(-c3ccccc3)cs2)c(Br)c1	–
> 50 µM	> 50 µM	COc1cccc(-c2csc(-c3cccc(Cl)c3C)n2)c1	–
> 50 µM	> 50 µM	FC(F)(F)c1ccccc1-c1nc(-c2ccccc2)cs1	–
> 50 µM	–	Clc1cccc(Cl)c1-c1nc(-c2ccccc2)cs1	–
> 50 µM	> 50 µM	COc1cccc(-c2csc(-c3cccc(Cl)c3Cl)n2)c1	–
> 50 µM	> 50 µM	COc1cccc(-c2csc(-c3cc(OC)ccc3F)n2)c1	–
> 50 µM	–	COc1cccc(-c2csc(-c3cccc(F)c3F)n2)c1	–
